Experimental findings from ChEMBL document CHEMBL3862028, “Exploring N-Arylsulfonyl-l-proline Scaffold as a Platform for Potent and Selective αvβ1 Integrin Inhibitors” (ACS Med Chem Lett, 2016) are described below.

For test [1], the target named is Integrin alpha-V/beta-1 (Homo sapiens, UniProt P05556+P06756). Kind of test: Inhibition of integrin alphaVbeta1 (unknown origin)-mediated CHO cell adhesion to fibronectin preincubated for 15 to 30 mins followed by 60 min incubation for adhesion by crystal violet staining based cell adhesion assay. The method, boiled down:
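α5-deficient CHO cells engineered to express αvβ1 were tested for adhesion to fibronectin (0.3 mg/ml). Values reported as pIC50 (–logIC50, M) with standard deviation, n=3.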

Test [2] has as its target Integrin alpha-V/beta-8 (Homo sapiens, UniProt P06756+P26012). Kind of test: Inhibition of human integrin alphaVbeta8-mediated human SNB19 cell adhesion to recombinant human TGFbeta1 LAP preincubated for 15 to 30 mins followed by 60 min incubation for adhesion by crystal violet staining based cell adhesion assay. Also noted: species or system SNB-19. In a few lines:
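The αvβ8-expressing glioma line SNB19 was tested for adhesion to recombinant human TGFβ1 LAP (1 mg/ml). Values reported as pIC50 (–logIC50, M) with standard deviation, n=3.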

In test [3] the target is Integrin alpha-V/beta-5 (Homo sapiens, UniProt P06756+P18084). Put plainly: Inhibition of human wild type integrin alphaVbeta5-mediated human SW480 cell adhesion to vitronectin preincubated for 15 to 30 mins followed by 60 min incubation for adhesion by crystal violet staining based cell adhesion assay. The method, boiled down:
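Wild-type SW480 cells adhering to vitronectin (0.1 mg/ml) served to isolate αvβ5. Values reported as pIC50 (–logIC50, M) with standard deviation, n=3.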

For test [4], the target named is Integrin alpha-V/beta-3 (Homo sapiens, UniProt P05106+P06756). Kind of test: Inhibition of human integrin alphaVbeta3-mediated human SW480 cell adhesion to fibrinogen preincubated for 15 to 30 mins followed by 60 min incubation for adhesion by crystal violet staining based cell adhesion assay. The method, boiled down: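 Adhesion of SW480 cells transfected with human β3 to fibrinogen (1 mg/ml), isolating αvβ3. Values reported as pIC50 (–logIC50, M) with standard deviation, n=3.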
Sequence of Integrin alpha-V/beta-3 (P05106 27-788 limits assumed): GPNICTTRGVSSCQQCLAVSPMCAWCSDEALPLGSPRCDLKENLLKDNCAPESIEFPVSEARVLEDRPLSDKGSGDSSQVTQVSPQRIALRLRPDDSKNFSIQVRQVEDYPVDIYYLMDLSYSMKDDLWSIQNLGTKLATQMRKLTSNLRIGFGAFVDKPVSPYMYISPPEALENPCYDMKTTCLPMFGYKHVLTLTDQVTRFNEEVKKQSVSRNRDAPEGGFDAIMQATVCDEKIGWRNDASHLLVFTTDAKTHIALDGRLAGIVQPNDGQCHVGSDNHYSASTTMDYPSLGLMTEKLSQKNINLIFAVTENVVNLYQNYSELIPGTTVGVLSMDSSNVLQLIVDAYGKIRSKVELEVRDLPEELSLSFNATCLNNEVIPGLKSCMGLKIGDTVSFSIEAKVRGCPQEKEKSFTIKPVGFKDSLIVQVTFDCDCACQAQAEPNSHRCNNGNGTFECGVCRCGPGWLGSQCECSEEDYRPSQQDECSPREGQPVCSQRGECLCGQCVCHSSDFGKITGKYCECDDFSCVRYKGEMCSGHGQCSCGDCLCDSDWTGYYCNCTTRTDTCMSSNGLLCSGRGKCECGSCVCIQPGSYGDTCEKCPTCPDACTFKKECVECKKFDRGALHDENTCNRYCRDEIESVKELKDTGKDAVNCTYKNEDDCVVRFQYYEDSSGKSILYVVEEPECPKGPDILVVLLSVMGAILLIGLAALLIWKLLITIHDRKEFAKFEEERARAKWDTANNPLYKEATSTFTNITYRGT
Sequence of Integrin alpha-V/beta-3 (P06756 31-889 limits assumed): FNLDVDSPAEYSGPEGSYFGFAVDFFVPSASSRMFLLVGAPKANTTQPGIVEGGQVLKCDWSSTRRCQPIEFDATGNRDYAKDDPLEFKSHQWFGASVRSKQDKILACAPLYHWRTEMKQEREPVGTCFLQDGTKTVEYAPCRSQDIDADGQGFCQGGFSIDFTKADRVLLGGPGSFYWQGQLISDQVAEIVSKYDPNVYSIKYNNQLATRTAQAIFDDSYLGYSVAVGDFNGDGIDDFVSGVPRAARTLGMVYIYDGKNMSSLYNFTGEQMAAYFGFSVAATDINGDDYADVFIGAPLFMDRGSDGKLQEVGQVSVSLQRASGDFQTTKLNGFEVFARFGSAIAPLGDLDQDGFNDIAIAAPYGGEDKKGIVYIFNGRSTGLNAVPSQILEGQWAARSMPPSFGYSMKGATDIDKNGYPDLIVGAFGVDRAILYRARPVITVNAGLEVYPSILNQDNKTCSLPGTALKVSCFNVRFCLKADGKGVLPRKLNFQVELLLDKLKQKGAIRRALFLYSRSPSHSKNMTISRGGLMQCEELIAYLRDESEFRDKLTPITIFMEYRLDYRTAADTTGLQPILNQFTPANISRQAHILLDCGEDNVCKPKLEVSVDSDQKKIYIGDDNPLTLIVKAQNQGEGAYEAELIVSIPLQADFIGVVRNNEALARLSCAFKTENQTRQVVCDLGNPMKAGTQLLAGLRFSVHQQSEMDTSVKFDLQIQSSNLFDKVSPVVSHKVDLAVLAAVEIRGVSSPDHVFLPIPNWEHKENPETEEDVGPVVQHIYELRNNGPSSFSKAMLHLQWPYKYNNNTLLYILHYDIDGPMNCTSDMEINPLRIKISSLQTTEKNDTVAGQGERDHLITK
Sequence of Integrin alpha-V/beta-3 (P06756 891-1048 limits assumed): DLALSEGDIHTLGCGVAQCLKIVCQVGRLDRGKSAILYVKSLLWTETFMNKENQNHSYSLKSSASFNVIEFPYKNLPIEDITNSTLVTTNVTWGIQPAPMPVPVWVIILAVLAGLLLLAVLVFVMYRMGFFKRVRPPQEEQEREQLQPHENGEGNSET

The target in test [5] is Integrin alpha-5/beta-1 (Homo sapiens, UniProt P05556+P08648). Put plainly: Inhibition of human integrin alpha5beta1-mediated human SW480 cell adhesion to fibronectin preincubated for 15 to 30 mins followed by 60 min incubation for adhesion by crystal violet staining based cell adhesion assay. In a few lines: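 Colon carcinoma SW480 cells plated on fibronectin (0.3 mg/ml) to isolate α5β1-dependent adhesion. Values reported as pIC50 (–logIC50, M) with standard deviation, n=3.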

Molecules are shown by their SMILES.

Sequence of Integrin alpha-V/beta-5 (P06756 31-889 limits assumed): as the sequence (P06756 31-889 limits assumed) above
Sequence of Integrin alpha-V/beta-5 (P06756 891-1048 limits assumed): as the sequence (P06756 891-1048 limits assumed) above
Sequence of Integrin alpha-V/beta-5 (P18084 24-799 limits assumed): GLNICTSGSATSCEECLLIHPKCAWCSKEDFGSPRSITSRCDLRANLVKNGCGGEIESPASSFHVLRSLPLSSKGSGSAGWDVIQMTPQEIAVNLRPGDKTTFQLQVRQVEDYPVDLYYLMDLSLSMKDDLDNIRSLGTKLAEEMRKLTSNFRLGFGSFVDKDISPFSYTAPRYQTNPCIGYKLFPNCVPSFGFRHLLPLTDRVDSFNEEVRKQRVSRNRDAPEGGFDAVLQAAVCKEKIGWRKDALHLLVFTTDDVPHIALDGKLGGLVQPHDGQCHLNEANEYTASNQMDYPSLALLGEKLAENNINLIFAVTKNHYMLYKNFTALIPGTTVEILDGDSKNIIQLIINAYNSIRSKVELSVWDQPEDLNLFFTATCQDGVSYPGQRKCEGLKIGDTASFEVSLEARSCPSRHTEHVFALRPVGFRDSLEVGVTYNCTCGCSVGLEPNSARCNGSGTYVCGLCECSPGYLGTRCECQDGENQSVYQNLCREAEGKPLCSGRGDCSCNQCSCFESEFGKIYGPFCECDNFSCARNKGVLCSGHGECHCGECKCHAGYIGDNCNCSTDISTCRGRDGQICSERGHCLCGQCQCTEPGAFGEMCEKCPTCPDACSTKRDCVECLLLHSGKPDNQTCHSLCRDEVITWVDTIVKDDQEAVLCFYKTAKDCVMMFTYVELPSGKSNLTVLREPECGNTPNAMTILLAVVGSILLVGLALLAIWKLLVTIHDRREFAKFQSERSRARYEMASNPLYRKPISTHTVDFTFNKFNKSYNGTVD
Sequence of Integrin alpha-V/beta-8 (P06756 31-889 limits assumed): as the sequence (P06756 31-889 limits assumed) above
Sequence of Integrin alpha-V/beta-8 (P06756 891-1048 limits assumed): as the sequence (P06756 891-1048 limits assumed) above
Sequence of Integrin alpha-V/beta-8 (P26012 43-769 limits assumed): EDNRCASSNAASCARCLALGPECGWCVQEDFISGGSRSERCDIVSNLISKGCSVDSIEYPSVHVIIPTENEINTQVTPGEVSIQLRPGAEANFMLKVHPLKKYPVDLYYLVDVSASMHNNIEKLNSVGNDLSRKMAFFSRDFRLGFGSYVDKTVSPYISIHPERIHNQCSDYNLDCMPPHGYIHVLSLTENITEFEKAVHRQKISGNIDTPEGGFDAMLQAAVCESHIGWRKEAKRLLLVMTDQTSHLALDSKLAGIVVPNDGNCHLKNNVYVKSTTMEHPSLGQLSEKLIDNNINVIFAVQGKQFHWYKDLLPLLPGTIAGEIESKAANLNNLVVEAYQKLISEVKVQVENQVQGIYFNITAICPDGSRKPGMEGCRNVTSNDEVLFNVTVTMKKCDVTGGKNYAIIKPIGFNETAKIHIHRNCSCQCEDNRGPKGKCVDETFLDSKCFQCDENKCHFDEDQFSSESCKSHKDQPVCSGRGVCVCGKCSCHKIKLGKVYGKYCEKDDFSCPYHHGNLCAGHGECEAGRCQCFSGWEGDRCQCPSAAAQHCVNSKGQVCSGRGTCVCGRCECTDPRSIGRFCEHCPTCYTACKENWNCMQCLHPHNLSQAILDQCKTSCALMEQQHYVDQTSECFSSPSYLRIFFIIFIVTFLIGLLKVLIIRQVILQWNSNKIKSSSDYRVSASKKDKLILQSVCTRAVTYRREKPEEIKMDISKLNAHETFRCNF
Sequence of Integrin alpha-V/beta-1 (P05556 21-798 limits assumed): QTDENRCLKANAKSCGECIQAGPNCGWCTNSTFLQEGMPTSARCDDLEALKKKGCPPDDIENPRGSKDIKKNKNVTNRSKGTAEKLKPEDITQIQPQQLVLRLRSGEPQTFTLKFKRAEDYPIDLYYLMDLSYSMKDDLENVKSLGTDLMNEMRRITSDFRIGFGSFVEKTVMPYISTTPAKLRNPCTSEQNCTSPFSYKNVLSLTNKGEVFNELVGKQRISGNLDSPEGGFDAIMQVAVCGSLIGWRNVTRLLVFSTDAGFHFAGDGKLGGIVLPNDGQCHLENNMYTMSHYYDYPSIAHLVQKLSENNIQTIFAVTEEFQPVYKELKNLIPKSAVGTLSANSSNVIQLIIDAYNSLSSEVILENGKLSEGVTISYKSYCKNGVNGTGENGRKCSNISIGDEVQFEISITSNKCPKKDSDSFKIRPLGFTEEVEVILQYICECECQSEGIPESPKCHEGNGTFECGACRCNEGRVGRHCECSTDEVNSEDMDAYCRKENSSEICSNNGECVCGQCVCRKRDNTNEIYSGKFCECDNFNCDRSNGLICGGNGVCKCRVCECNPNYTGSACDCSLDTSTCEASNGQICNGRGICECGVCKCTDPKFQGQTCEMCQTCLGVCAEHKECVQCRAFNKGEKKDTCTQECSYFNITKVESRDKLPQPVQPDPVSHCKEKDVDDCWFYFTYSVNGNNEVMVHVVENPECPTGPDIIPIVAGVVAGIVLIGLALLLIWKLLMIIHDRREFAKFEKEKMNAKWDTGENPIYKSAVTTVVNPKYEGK
Sequence of Integrin alpha-V/beta-1 (P06756 31-889 limits assumed): as the sequence (P06756 31-889 limits assumed) above
Sequence of Integrin alpha-V/beta-1 (P06756 891-1048 limits assumed): as the sequence (P06756 891-1048 limits assumed) above

In the case of `N=C(N)NCCCCC(=O)Nc1ccc(C[C@H](NC(=O)[C@@H]2CCCN2S(=O)(=O)c2ccc3ccccc3c2)C(=O)O)cc1`, the IC50 in test [1] (read-out: IC50) was 2500 nM. On to `N=C(N)NCCCCC(=O)Nc1ccc(C[C@H](NC(=O)[C@@H]2CCCN2S(=O)(=O)c2ccccc2)C(=O)O)cc1`, for which the IC50 is greater than 10000 nM in test [2]; greater than 10000 nM in test [3]; greater than 10000 nM in test [4]; greater than 10000 nM in test [5]; 0.63 nM in test [1] (read-out: IC50). Consider `N=C(N)Nc1cccc(C(=O)Nc2ccc(C[C@H](NC(=O)[C@@H]3CCCN3S(=O)(=O)c3ccccc3)C(=O)O)cc2)c1`, for which the IC50 in test [2] was 40 nM; in test [3] it was greater than 10000 nM; in test [4] it was 160 nM; in test [5], 63 nM; in test [1] (read-out: IC50) it was 0.06 nM. As for `N=C(N)Nc1ccc(C(=O)Nc2ccc(C[C@H](NC(=O)[C@@H]3CCCN3S(=O)(=O)c3ccccc3)C(=O)O)cc2)cc1`, the IC50 in test [1] (read-out: IC50) was found to be 800 nM.

As for `N=C(N)NCCCCC(=O)Nc1ccc(C[C@H](NC(=O)[C@@H]2C[C@H](F)CN2S(=O)(=O)c2ccccc2)C(=O)O)cc1`, the IC50 in test [1] (read-out: IC50) turned out to be 0.5 nM. On the same count and under the same terms, the value for `N=C(N)NCCCCC(=O)Nc1ccc(C[C@H](NC(=O)[C@@H]2CCN2S(=O)(=O)c2ccccc2)C(=O)O)cc1` was 160 nM; that for `N=C(N)NCCCCC(=O)Nc1ccc(C[C@H](NC(=O)[C@@H]2CCCN2S(=O)(=O)c2cccnc2)C(=O)O)cc1` was 32 nM. For the compound `Cc1cc(C)c(S(=O)(=O)N2CCC[C@H]2C(=O)N[C@@H](Cc2ccc(NC(=O)CCCCNC(=N)N)cc2)C(=O)O)c(C)c1`, the IC50 in test [1] (cho, read-out: IC50) is greater than 10000 nM; in test [1] (read-out: pIC50 (converted)), greater than 10000 nM. `N=C(N)N[C@H]1CC[C@@H](C(=O)Nc2ccc(C[C@H](NC(=O)[C@@H]3CCCN3S(=O)(=O)c3ccccc3)C(=O)O)cc2)CC1`: the IC50 in test [1] (read-out: IC50) came to 2 nM. `O=C(CCCNc1ccccn1)Nc1ccc(C[C@H](NC(=O)[C@@H]2CCCN2S(=O)(=O)c2ccccc2)C(=O)O)cc1`: the IC50 in test [2] is 400 nM; in test [3], greater than 10000 nM; in test [4], greater than 10000 nM; in test [5] it was greater than 10000 nM; in test [1] (read-out: IC50), 0.2 nM. With `N=C(N)NCCCC(=O)Nc1ccc(C[C@H](NC(=O)[C@@H]2CCCCN2S(=O)(=O)c2ccccc2)C(=O)O)cc1`, the IC50 in test [2] came to 2500 nM; in test [3] it was 1600 nM; in test [4] it was 2000 nM; in test [5], 3200 nM; in test [1] (read-out: IC50) it was 0.25 nM. Turning to `O=C(CCCCNC1=NCCCN1)Nc1ccc(C[C@H](NC(=O)[C@@H]2CCCN2S(=O)(=O)c2ccccc2)C(=O)O)cc1`, the IC50 in test [1] (read-out: IC50) was 2 nM.

Regarding `O=C(CCCCNC1=NCCN1)Nc1ccc(C[C@H](NC(=O)[C@@H]2CCCN2S(=O)(=O)c2ccccc2)C(=O)O)cc1`, the IC50 is greater than 10000 nM in test [2]; 200 nM in test [3]; greater than 10000 nM in test [4]; greater than 10000 nM in test [5]; 0.31 to 0.32 nM in test [1] (read-out: IC50); 0.316 nM in test [1] (read-out: pIC50 (converted)). As for `Cc1cc(C)cc(S(=O)(=O)N2CCC[C@H]2C(=O)N[C@@H](Cc2ccc(NC(=O)CCCNC(=N)N)cc2)C(=O)O)c1`, the IC50 in test [1] (read-out: IC50) was determined as 790 nM.

Consider `CC1(C)SCN(S(=O)(=O)c2ccccc2)[C@@H]1C(=O)N[C@@H](Cc1ccc(NC(=O)CCCCNC(=N)N)cc1)C(=O)O`, for which, in test [1] (read-out: IC50), the IC50 stood at 2000 nM. On to `C[C@@]1(C(=O)N[C@@H](Cc2ccc(NC(=O)CCCCNC(=N)N)cc2)C(=O)O)CCCN1S(=O)(=O)c1ccccc1`, for which the IC50 in test [1] (cho, read-out: IC50) is greater than 10000 nM; in test [1] (read-out: pIC50 (converted)), greater than 10000 nM. Consider `N=C(N)NCCCCC(=O)Nc1ccc(C[C@H](NC(=O)[C@@H]2CCCN2S(=O)(=O)c2cccs2)C(=O)O)cc1`, for which the IC50 in test [1] (read-out: IC50) was found to be 50 nM. Still for that read-out and setting: as for `N=C(N)NCCCCC(=O)Nc1ccc(C[C@H](NC(=O)[C@@H]2C[C@@H](F)CN2S(=O)(=O)c2ccccc2)C(=O)O)cc1`, the figure is 0.5 nM. Same read-out and setting: the value for `Cc1cccc(NCCCC(=O)Nc2ccc(C[C@H](NC(=O)[C@@H]3CCCN3S(=O)(=O)c3ccccc3)C(=O)O)cc2)n1` was 200 nM; that for `O=C(CCCCNc1ccccn1)Nc1ccc(C[C@H](NC(=O)[C@@H]2CCCN2S(=O)(=O)c2ccccc2)C(=O)O)cc1` was 2 nM.

Take `N=C(N)NCCCCC(=O)Nc1ccc(C[C@H](NC(=O)[C@@H]2CCCN2S(=O)(=O)c2cc(F)cc(F)c2)C(=O)O)cc1`: in test [1] (read-out: IC50), the IC50 was determined as 40 nM. Same read-out and setting: as for `O=C(CCCNC1=NCCN1)Nc1ccc(C[C@H](NC(=O)[C@@H]2CCCN2S(=O)(=O)c2ccccc2)C(=O)O)cc1`, the figure is 0.13 nM. `N=C(N)NCCCCC(=O)Nc1ccc(C[C@H](NC(=O)[C@@H]2CCCCN2S(=O)(=O)c2ccccc2)C(=O)O)cc1`: the IC50 in test [2] is 2000 nM; in test [3] it was 160 nM; in test [4] it was 4000 nM; in test [5] it was 3200 nM; in test [1] (read-out: IC50), 0.31 to 0.32 nM; in test [1] (read-out: pIC50 (converted)), 0.316 nM. For `N=C(N)NCCCCC(=O)Nc1ccc(C[C@H](NC(=O)[C@@H]2CCCN2S(=O)(=O)c2ccccc2[N+](=O)[O-])C(=O)O)cc1`, the IC50 in test [1] (read-out: IC50) is 630 nM. Regarding `N=C(N)NCCCCC(=O)Nc1ccc(C[C@H](NC(=O)[C@@H]2CCCN2S(=O)(=O)c2cccc([N+](=O)[O-])c2)C(=O)O)cc1`, in test [1] (read-out: IC50), the IC50 was found to be 13 nM. On to `CN(C)c1cccc2c(S(=O)(=O)N3CCC[C@H]3C(=O)N[C@@H](Cc3ccc(NC(=O)CCCCNC(=N)N)cc3)C(=O)O)cccc12`, for which, in test [1] (read-out: IC50), the IC50 was 79 nM. Still for that read-out and setting: as for `N=C(N)NCCCC(=O)Nc1ccc(C[C@H](NC(=O)[C@@H]2CCCN2S(=O)(=O)c2ccccc2)C(=O)O)cc1`, the figure is 0.02 nM; as for `N=C(N)Nc1ccc(CC(=O)Nc2ccc(C[C@H](NC(=O)[C@@H]3CCCN3S(=O)(=O)c3ccccc3)C(=O)O)cc2)cc1`, 50 nM; as for `Cc1ccc(S(=O)(=O)N2CCC[C@H]2C(=O)N[C@@H](Cc2ccc(NC(=O)CCCNC(=N)N)cc2)C(=O)O)cc1`, 630 nM.

On to `Cc1ccc(NCCCC(=O)Nc2ccc(C[C@H](NC(=O)[C@@H]3CCCN3S(=O)(=O)c3ccccc3)C(=O)O)cc2)nc1`, for which the IC50 in test [1] (read-out: IC50) was 320 nM. Turning to `N=C(N)NCCCCC(=O)Nc1ccc(C[C@H](NC(=O)[C@@H]2CSCN2S(=O)(=O)c2ccccc2)C(=O)O)cc1`, in test [1] (read-out: IC50), the IC50 came out at 16 nM. On the same count and under the same terms, as for `N=C(N)NC12CC3CC(C1)CC(C(=O)Nc1ccc(C[C@H](NC(=O)[C@@H]4CCCN4S(=O)(=O)c4ccccc4)C(=O)O)cc1)(C3)C2`, the figure is 2500 nM; as for `Cc1cc(F)ccc1S(=O)(=O)N1CCC[C@H]1C(=O)N[C@@H](Cc1ccc(NC(=O)CCCCNC(=N)N)cc1)C(=O)O`, 500 nM; as for `N=C(N)NCCCCC(=O)Nc1ccc(C[C@H](NC(=O)[C@@H]2C=CCN2S(=O)(=O)c2ccccc2)C(=O)O)cc1`, 800 nM. Still for that read-out and setting: the value for `Cc1ccc(S(=O)(=O)N2CCC[C@H]2C(=O)N[C@@H](Cc2ccc(NC(=O)CCCCNC(=N)N)cc2)C(=O)O)c2ccccc12` was 6300 nM.
